Among all 2,500 compounds or so, about 460 (18%) were called active. Only a sample is shown. Unmarked numbers belong to inactive results.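 The calls were made as follows: active = mean activation above a cutoff of low control average plus 3 SD from the earlier screen (cut at about 12% in these data); inactive = the rest.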

This test is described as follows: compound fluorescence interference without thin filaments, confirmation, artefact control for cardiac RTF calcium sensitizer project, biochemical (AID 504382). The conditions noted are these: IANBD fluorescence interference counterscreen, buffer, EC20 Ca2+; at 7.2 µM; stronger effect = higher value; scaled: EC20 calcium 0, EC100 calcium 100. The method in brief: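 Technique: fluorescence, 480/540 nm / Medium: MOPS-based buffer with KCl, MgCl2, EGTA, NTA, DTT, pH 7.2 / Probe or stimulus: calcium at EC20 level, 0.472 mM final / Repeats: triplicate wells per compound / Times: 15 min compound exposure at 25 °C / Measure: compound fluorescence interference relative to control well signal range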
With `CCN(C(=O)c1cc2ccccc2oc1=O)c1ccccc1`, the fluorescence artifact activation was 1.56%.

Consider `CCN1C(=O)/C(=C/N2CCc3ccccc32)SC1=S`, for which the fluorescence artifact activation is 12.6% (active).

With `C(=N\c1nc2ccccc2n1CCN1CCOCC1)/c1cccs1`, the fluorescence artifact activation was -0.03%.

For the compound `CCN1/C(=C\C=C(C(C)=O)C(C)=O)Sc2ccccc21`, the fluorescence artifact activation is 0.42%.

With `CCN(CC(=O)Nc1ccccc1C(F)(F)F)C(=O)c1ccc(-n2nc(C)c(CCC(=O)OC)c2C)cc1`, the fluorescence artifact activation is 8.41%.

In the case of `O=C(Cc1ccc(Cl)cc1)NNS(=O)(=O)c1ccc([N+](=O)[O-])cc1`, the fluorescence artifact activation is 83% (active).

Turning to `O=C(NCc1csc2ccccc12)Nc1cc(Cl)cc(Cl)c1`, the fluorescence artifact activation is 0.06%.

As to `Cc1ccc(NC(=O)O/N=C/c2ccc(F)cc2)cc1`, the fluorescence artifact activation is 0.14%.

Take `CCC(CO)[n+]1c(C)cc(/C=C2\Sc3ccccc3N2Cc2ccccc2)cc1C` (stereo not given): the fluorescence artifact activation is 0.01%.

With `CCCNS(=O)(=O)c1ccc2c(c1)n(C)c(=O)n2C`, the fluorescence artifact activation is 1.63%.

Take `COC(=O)c1cc(N2CCN(C)CC2)nc2ccccc12`: the fluorescence artifact activation was 0.05%.

Turning to `CCCN1C(=O)/C(=C\C=C2\N(CC)c3ccccc3C2(C)C)SC1=S`, the fluorescence artifact activation is 0.28%.

`COc1ccc(NC(=O)CCN2CCCC2)c(OC)c1`: the fluorescence artifact activation was 27.4% (active).

`CCN1CC=C2C(C#N)=C(N)C(C#N)(C#N)[C@H](c3ccoc3)[C@H]2C1`: the fluorescence artifact activation was 0.03%.

Take `COc1ccccc1C1=NOC(Cn2c(=O)c3c(ncn3C)n(C)c2=O)C1` (stereo not given): the fluorescence artifact activation was 0.23%.

Consider `CCCCNc1ccc2c3c(cccc13)C(=O)N(CCCC)C2=O`, for which the fluorescence artifact activation is -0.02%.

Turning to `O=C(CSc1n[nH]c(-c2cccs2)n1)N1CCOCC1`, the fluorescence artifact activation is -0.05%.

`COC(=O)[C@H](C)NC(=O)c1cc2c(cn1)[nH]c1ccccc12`: the fluorescence artifact activation is 0.32%.

With `CCC[C@@H](CN1CCC[C@H]1CN1C(N)=NC[C@@H]1Cc1ccccc1)N1C[C@@H](Cc2ccccc2)N(CCCC2CCCC2)C1=N`, the fluorescence artifact activation was 7.46%.

Take `CC1=NN(c2ccc(Br)cc2)C(=O)/C1=C/c1ccc(-c2ccccc2C(=O)O)o1`: the fluorescence artifact activation was 0.09%.

On to `Nc1cccc2c1C(=O)N(c1ccccc1)C2=O`, for which the fluorescence artifact activation is 1.26%.

For the compound `Nc1nc2ccccc2n1CCOc1ccc(Br)cc1`, the fluorescence artifact activation is 0.41%.

As for `COc1cccc(C(=O)Nc2cc(C(=O)NCc3ccc(C)cc3)ccc2N2CCC3(CC2)CC(c2cccc(Br)c2)=NO3)c1`, the fluorescence artifact activation is -0.03%.

Regarding `O=C(NCc1ccco1)/C(=C\c1ccco1)NC(=O)c1ccc(Br)o1`, the fluorescence artifact activation is 24.4% (active).

As for `O=C(Cn1cc(/C=N/NC(=O)c2cccc3ccccc23)c2ccccc21)Nc1ccc(F)cc1`, the fluorescence artifact activation was 19.7% (active).

For the compound `CC(C)Cn1c(N)c(C(=O)COC(=O)c2cc(F)cc(F)c2)c(=O)n(C)c1=O`, the fluorescence artifact activation is 40.2% (active).

On to `CC(O)c1cccc(N=Cc2ccc3ccccc3c2O)c1` (stereo not given), for which the fluorescence artifact activation is 6.46%.

With `O=C(CS(=O)(=O)c1cn(Cc2ccc(F)cc2)c2ccccc12)N1CCOCC1`, the fluorescence artifact activation was -0.02%.

Regarding `CC(C)(C)OC(=O)NCCCC[C@@H](C(=O)N1CCN(C(=O)OC(C)(C)C)CC1)n1cc(CCC(=O)O)nn1`, the fluorescence artifact activation is 0.16%.

In the case of `O=C(NN1C(=O)/C(=C/c2ccc(O)cc2)SC1=S)c1ccccc1O`, the fluorescence artifact activation is 0.14%.

On to `O=C1c2ccccc2C(Nc2cccnc2)N1Cc1ccccc1Cl` (stereo not given), for which the fluorescence artifact activation was 10.4%.

As to `Cc1ccc(SCC(=O)c2sc(-c3ccccc3)nc2C)cc1`, the fluorescence artifact activation is 10.1%.

As for `O=C(O)CN1C(=O)/C(=C\c2cn(CC(=O)N3CCOCC3)c3ccccc23)SC1=S`, the fluorescence artifact activation was 4.83%.

For the compound `Cc1n[nH]c(C)c1N1C(=O)c2cccc3c(N4CCCCCC4)ccc(c23)C1=O`, the fluorescence artifact activation is 0.08%.

Turning to `CC1(C)CC(=O)C(C=Nc2cc(C(=O)c3ccccc3)ccc2N)=C(O)C1`, the fluorescence artifact activation was 6.24%.

On to `OCC[n+]1ccc(/C=C/c2c[nH]c3ccccc23)cc1`, for which the fluorescence artifact activation is 0%.

For `CN1CC=C2C(C#N)=C(N)C(C#N)(C#N)[C@H](c3ccoc3)[C@H]2C1`, the fluorescence artifact activation is 8.68%.

`N#Cc1ccccc1NC(=O)CNc1ccc(Cl)c(C(F)(F)F)c1`: the fluorescence artifact activation is 1.46%.

Regarding `COc1ccc(/C=N/NC(=O)C(Cc2c[nH]c3ccccc23)NC(=O)OCC(C)C)cc1[N+](=O)[O-]` (stereo not given), the fluorescence artifact activation was 0.1%.

Consider `CCOC(=O)c1c(-c2ccccc2Cl)csc1NC(=O)c1cc(S(=O)(=O)N2CCOCC2)ccc1C`, for which the fluorescence artifact activation is -0.04%.

In the case of `COc1cccc(OC)c1C(=O)NNC(=O)c1ccccc1-n1cccc1`, the fluorescence artifact activation is -0.01%.

With `Cc1ccc(-n2c(C)cc(C(=O)COC(=O)c3ccc[nH]c3=O)c2C)cc1`, the fluorescence artifact activation was -0.02%.

As for `O=C(c1ccc([N+](=O)[O-])cc1[N+](=O)[O-])n1cnc2ccccc21`, the fluorescence artifact activation is -0.09%.

On to `COc1ccc(CN=C2NC(=O)CC(C(=O)Nc3ccc(F)cc3)S2)cc1` (stereo not given), for which the fluorescence artifact activation is 1.74%.

Take `CCCC1OC23CCCCC2C(C#N)(C#N)C1(C#N)C(=N)O3` (stereo not given): the fluorescence artifact activation was 36.8% (active).

Regarding `C#CCSc1nc2[nH]ncc2c(=O)[nH]1`, the fluorescence artifact activation was 0.09%.

Take `O=C(O)c1ccc(-n2c(/C=C/c3cccc([N+](=O)[O-])c3)nc3ccccc3c2=O)cc1`: the fluorescence artifact activation was 0.47%.

Regarding `CC(=O)Nc1ccc(N=Cc2nc(-c3ccc(C)cc3)oc2O)cc1`, the fluorescence artifact activation was 8.23%.

With `C/C(=N/Nc1ccnc2cc(Cl)ccc12)c1ccc(N)cc1`, the fluorescence artifact activation was 2.55%.

On to `O=C(C1=C(O)C(=O)N(CCN2CCOCC2)C1c1ccc([N+](=O)[O-])cc1)c1cccs1` (stereo not given), for which the fluorescence artifact activation was 10.2%.

For the compound `CCn1cc([N+](=O)[O-])c(C(=O)Nc2ccn(Cc3ccccc3)n2)n1`, the fluorescence artifact activation was 1.63%.

In the case of `CCN(CC)c1ccc2cc(C(C)=O)c(=O)oc2c1`, the fluorescence artifact activation is 0.03%.

For `N#C/C(=C\c1coc2ccc(O)cc2c1=O)C(=O)Nc1nc2ccccc2s1`, the fluorescence artifact activation was 1.92%.

Regarding `CCSC1=NSC2=NC(=O)/C(=C\c3coc4ccccc4c3=O)C(=N)N12`, the fluorescence artifact activation was 24.5% (active).

As to `CN(C)c1ccc(/C=C2\N=C(C(C)(C)C)OC2=O)cc1`, the fluorescence artifact activation is 0.15%.

In the case of `COc1cc(C(=O)NCc2nnc(SCC(=O)Nc3ccc4c(c3)OCO4)o2)cc(OC)c1OC`, the fluorescence artifact activation is 35.2% (active).

On to `CCOC(=O)c1cc(C#N)c(SCC(=O)c2cc(C#N)c(SC)nc2C)[nH]c1=O`, for which the fluorescence artifact activation was 6.31%.

Regarding `Nc1c(C(=O)c2ccc(Cl)cc2)sc2nsc(SCCN3CCOCC3)c12`, the fluorescence artifact activation was 0.08%.

With `CCC1SC(=Nc2cccc(C)c2)NC1=O` (stereo not given), the fluorescence artifact activation is 50% (active).

Regarding `O=C(c1ccc(Nc2cccc(C(F)(F)F)c2)nc1)N1CCCC1`, the fluorescence artifact activation is 55.9% (active).

In the case of `CC(C)(C)c1cc(NCc2ccccn2)n2ncc(-c3ccc(Cl)cc3)c2n1`, the fluorescence artifact activation was 0.93%.

On to `Cc1c(C=O)c2ccccn2c1C(=O)c1cccs1`, for which the fluorescence artifact activation is 3.43%.

For `C/C(=N/NS(=O)(=O)c1ccccc1)c1ccc(NC(=O)C2CC2)cc1`, the fluorescence artifact activation is 6.01%.

Take `O=C(C[n+]1cccc2ccccc21)c1ccccc1`: the fluorescence artifact activation was 0.14%.

With `O=C(O)/C=C/C(=O)NCc1csc2ccccc12`, the fluorescence artifact activation is 94.3% (active).

For the compound `CC(C)c1ccc(OCC(=O)NC(Cc2c[nH]c3ccccc23)C(=O)O)cc1` (stereo not given), the fluorescence artifact activation is 0.01%.

With `CCOC(=O)c1c(C(C)(C)C)oc2ccc(OCC#N)cc12`, the fluorescence artifact activation was 0.48%.

Regarding `COc1ccccc1NS(=O)(=O)c1cc(NC(=O)c2cc3ccccc3oc2=O)ccc1C`, the fluorescence artifact activation was 16.8% (active).

Regarding `COCCCN(C(=O)c1cccnc1SC)c1c(N)n(Cc2ccccc2)c(=O)[nH]c1=O`, the fluorescence artifact activation was 15.1% (active).

As to `Oc1[nH]c2ccccc2c1N=Nc1ccccc1`, the fluorescence artifact activation was 11.6%.

`N#C/C(=C(/O)COC(=O)c1ccccc1O)c1nc2ccccc2s1`: the fluorescence artifact activation was 0.47%.

`Cc1cccc(N2C(=O)c3cccc4c(N)ccc(c34)C2=O)c1`: the fluorescence artifact activation was 0.02%.

Regarding `Cc1ccc(C)c(NC(=O)COC(=O)Cc2ccsc2)c1`, the fluorescence artifact activation was 0.03%.

On to `CSc1c(CC(=O)NCCO)n(C)c2ccccc12`, for which the fluorescence artifact activation was 4.19%.

Consider `COc1ccc(S(=O)(=O)N2CCSC2)cc1C`, for which the fluorescence artifact activation is 0.17%.

As for `Cc1ccc(CNC(=O)CC(C)S(=O)(=O)c2ccc3c(c2)NC(=O)CS3)o1` (stereo not given), the fluorescence artifact activation was 45.8% (active).

In the case of `OCCN=C1CCCc2c1[nH]c1ccc(Cl)cc21`, the fluorescence artifact activation was 0.44%.

Take `CCCCNC(=O)COC(=O)c1c2c(nc3ccccc13)/C(=C\c1cccs1)CC2`: the fluorescence artifact activation was 1.6%.

For the compound `COc1ncnc2c1NC1=C(S2)C(=NCCC(=O)O)CC(C)(C)C1`, the fluorescence artifact activation is 19.4% (active).

Regarding `O=C(O)c1cccc2c1-c1c(cccc1[N+](=O)[O-])C2`, the fluorescence artifact activation is 706% (active).

As for `O=C(Nc1ccc(N2CCN(C(=O)c3ccco3)CC2)cc1)c1ccc(F)cc1`, the fluorescence artifact activation is 0.11%.

With `O=C(O)CN1C(=O)c2cccc3c(Br)ccc1c23`, the fluorescence artifact activation was 53.6% (active).

Regarding `Cc1ccc(C2NC(=O)c3c(sc4c3CCN(C)C4)N2)o1` (stereo not given), the fluorescence artifact activation is 0.12%.

In the case of `CSCCC(NC(=O)c1ccc(Cl)cc1)C(=O)OCC(=O)c1ccc[nH]1` (stereo not given), the fluorescence artifact activation was 0.05%.

Take `Cc1ccc(-n2nnnc2C(=Cc2ccc(N(C)C)cc2)c2nnnn2-c2ccc(C)cc2)cc1`: the fluorescence artifact activation was 0.09%.

On to `Cn1nc(NC(=O)C2CCC2C(=O)O)c2c(F)cccc21` (stereo not given), for which the fluorescence artifact activation is 7.56%.

As to `CC[n+]1c(/C=C/N(C)c2ccccc2)oc2ccccc21`, the fluorescence artifact activation is -0.02%.

In the case of `CC(=O)n1cc(CO)c2ccccc21`, the fluorescence artifact activation was 95.5% (active).

On to `CSc1nc(C)nc(N/C=C(\C#N)S(=O)(=O)c2ccccc2Cl)n1`, for which the fluorescence artifact activation is 0.27%.

Turning to `CCCn1c(CN2CCN(C(=O)OCC)CC2)nc2cc(NC(=O)CC)ccc21`, the fluorescence artifact activation is 0.01%.

The record behind these values is PubChem BioAssay AID504382 (The Scripps Research Institute Molecular Screening Center, 2011).
